In ChEMBL document CHEMBL1145100, “Structure-activity relationship of imidazo[1,2-a]pyridines as ligands for detecting beta-amyloid plaques in the brain” (J Med Chem, 2003):

Target: Amyloid-beta precursor protein (Homo sapiens, UniProt P05067)
Assay: Inhibition constant against [125I]-7 (TZDM) binding to Amyloid beta 1-40 aggregates
Method in brief: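 Abeta40 peptide aggregated at 0.5 mg/mL in pH 7.4 buffer (10 mM sodium phosphate, 1 mM EDTA), 37 °C for 36-42 h with shaking. Competition in 1 mL of 40% EtOH: fibrils 10-50 nM final, radiotracer 0.05 nM, inhibitors 10^-5 to 10^-10 M. Nonspecific binding with 2 µM thioflavin-T. Incubated 3 h at room temperature, then GF/B filtration with 10% ethanol washes and gamma counting. Ki from nonlinear regression.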

Amyloid-beta precursor protein, sequence (P05067 whole entry): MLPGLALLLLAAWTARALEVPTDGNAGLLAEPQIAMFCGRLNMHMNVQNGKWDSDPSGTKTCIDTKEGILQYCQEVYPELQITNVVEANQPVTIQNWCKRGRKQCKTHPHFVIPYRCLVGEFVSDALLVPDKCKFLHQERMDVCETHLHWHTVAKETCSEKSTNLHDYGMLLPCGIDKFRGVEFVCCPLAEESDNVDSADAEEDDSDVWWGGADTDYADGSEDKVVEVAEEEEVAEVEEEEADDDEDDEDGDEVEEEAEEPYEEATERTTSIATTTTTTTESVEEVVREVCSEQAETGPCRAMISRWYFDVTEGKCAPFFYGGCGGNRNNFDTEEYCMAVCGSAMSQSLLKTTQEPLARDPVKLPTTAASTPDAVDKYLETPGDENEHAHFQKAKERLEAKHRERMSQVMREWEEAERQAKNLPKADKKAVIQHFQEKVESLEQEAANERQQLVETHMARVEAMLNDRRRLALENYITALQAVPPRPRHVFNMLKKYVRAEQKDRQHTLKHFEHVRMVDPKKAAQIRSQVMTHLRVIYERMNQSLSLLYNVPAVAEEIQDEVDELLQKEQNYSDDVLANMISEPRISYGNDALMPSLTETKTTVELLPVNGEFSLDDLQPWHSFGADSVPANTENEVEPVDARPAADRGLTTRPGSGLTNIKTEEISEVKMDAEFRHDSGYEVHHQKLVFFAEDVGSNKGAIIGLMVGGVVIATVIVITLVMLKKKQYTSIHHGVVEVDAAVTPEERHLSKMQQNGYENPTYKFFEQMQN

Ki [nM] | Compound
339 | CN(C)c1ccc2nc(-c3ccc(Br)cc3)cn2c1
> 2000 | CN(C)c1ccc(-c2nc3ccc(I)cn3c2I)cc1
